Experimental data as given in ChEMBL document CHEMBL1781959, “Synthesis and in vitro antitumor activity of substituted quinazoline and quinoxaline derivatives: search for anticancer agent” (Eur J Med Chem, 2011).

Key:
Type in all cases: functional
[1] = test system: SF-268; assay: Anticancer activity against human SF268 cells assessed as cell growth promotion at 10^-5 M after 48 hrs by SRB assay relative to control
[2] = test system: SF-295; assay: Anticancer activity against human SF295 cells assessed as cell growth promotion at 10^-5 M after 48 hrs by SRB assay relative to control
[3] = test system: SF-539; assay: Anticancer activity against human SF539 cells assessed as cell growth promotion at 10^-5 M after 48 hrs by SRB assay relative to control
[4] = test system: SNB-19; assay: Anticancer activity against human SNB19 cells assessed as cell growth promotion at 10^-5 M after 48 hrs by SRB assay relative to control
[5] = test system: U-251; assay: Anticancer activity against human U251 cells assessed as cell growth promotion at 10^-5 M after 48 hrs by SRB assay relative to control
[6] = test system: M14; assay: Anticancer activity against human M14 cells assessed as cell growth promotion at 10^-5 M after 48 hrs by SRB assay relative to control
[7] = test system: MDA-MB-435; assay: Anticancer activity against human MDA-MB-435 cells assessed as cell growth promotion at 10^-5 M after 48 hrs by SRB assay relative to control
[8] = test system: SK-MEL-28; assay: Anticancer activity against human SK-MEL-28 cells assessed as cell growth promotion at 10^-5 M after 48 hrs by SRB assay relative to control
[9] = test system: SK-MEL-5; assay: Anticancer activity against human SK-MEL-5 cells assessed as cell growth promotion at 10^-5 M after 48 hrs by SRB assay relative to control
[10] = test system: UACC-257; assay: Anticancer activity against human UACC257 cells assessed as cell growth promotion at 10^-5 M after 48 hrs by SRB assay relative to control
[11] = test system: IGROV-1; assay: Anticancer activity against human IGROV1 cells assessed as cell growth promotion at 10^-5 M after 48 hrs by SRB assay relative to control
[12] = test system: OVCAR-8; assay: Anticancer activity against human OVCAR8 cells assessed as cell growth promotion at 10^-5 M after 48 hrs by SRB assay relative to control
[13] = test system: NCI/ADR-RES; assay: Anticancer activity against human NCI/ADR-RES cells assessed as cell growth promotion at 10^-5 M after 48 hrs by SRB assay relative to control
[14] = test system: SK-OV-3; assay: Anticancer activity against human SKOV3 cells assessed as cell growth promotion at 10^-5 M after 48 hrs by SRB assay relative to control
[15] = test system: ACHN; assay: Anticancer activity against human ACHN cells assessed as cell growth promotion at 10^-5 M after 48 hrs by SRB assay relative to control
[16] = test system: RXF 393; assay: Anticancer activity against human RXF393 cells assessed as cell growth promotion at 10^-5 M after 48 hrs by SRB assay relative to control
[17] = test system: SN12C; assay: Anticancer activity against human SN12C cells assessed as cell growth promotion at 10^-5 M after 48 hrs by SRB assay relative to control
[18] = test system: UO-31; assay: Anticancer activity against human UO31 cells assessed as cell growth promotion at 10^-5 M after 48 hrs by SRB assay relative to control
[19] = test system: DU-145; assay: Anticancer activity against human DU145 cells assessed as cell growth promotion at 10^-5 M after 48 hrs by SRB assay relative to control
[20] = test system: MCF7; assay: Anticancer activity against human MCF7 cells assessed as cell growth promotion at 10^-5 M after 48 hrs by SRB assay relative to control
[21] = test system: HL-60(TB); assay: Anticancer activity against human HL-60(TB) cells assessed as cell growth promotion at 10^-5 M after 48 hrs by SRB assay relative to control
Outline: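 NCI-60 single-dose screen: compound at 10^-5 M, 48 h at 37 °C, 5% CO2; cells grown in RPMI 1640 with 5% FBS and 2 mM L-glutamine, pre-incubated 24 h before dosing. Adherent cells fixed with cold TCA; endpoint is sulforhodamine B protein staining. Percent growth of treated cells is reported relative to untreated control.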

[22] = test system: K562; assay: Anticancer activity against human K562 cells assessed as cell growth promotion at 10^-5 M after 48 hrs by SRB assay relative to control
[23] = test system: MOLT-4; assay: Anticancer activity against human MOLT4 cells assessed as cell growth promotion at 10^-5 M after 48 hrs by SRB assay relative to control
[24] = test system: T47D; assay: Anticancer activity against human T47D cells assessed as cell growth promotion at 10^-5 M after 48 hrs by SRB assay relative to control
[25] = test system: MDA-MB-468; assay: Anticancer activity against human MDA-MB-468 cells assessed as cell growth promotion at 10^-5 M after 48 hrs by SRB assay relative to control
[26] = test system: SR; assay: Anticancer activity against human SR cells assessed as cell growth promotion at 10^-5 M after 48 hrs by SRB assay relative to control
[27] = test system: HOP-62; assay: Anticancer activity against human HOP62 cells assessed as cell growth promotion at 10^-5 M after 48 hrs by SRB assay relative to control
[28] = test system: NCI-H226; assay: Anticancer activity against human NCI-H226 cells assessed as cell growth promotion at 10^-5 M after 48 hrs by SRB assay relative to control
[29] = test system: NCI-H23; assay: Anticancer activity against human NCI-H23 cells assessed as cell growth promotion at 10^-5 M after 48 hrs by SRB assay relative to control
[30] = test system: COLO 205; assay: Anticancer activity against human COLO205 cells assessed as cell growth promotion at 10^-5 M after 48 hrs by SRB assay relative to control
[31] = test system: HCC 2998; assay: Anticancer activity against human HCC2998 cells assessed as cell growth promotion at 10^-5 M after 48 hrs by SRB assay relative to control
[32] = test system: HCT-116; assay: Anticancer activity against human HCT116 cells assessed as cell growth promotion at 10^-5 M after 48 hrs by SRB assay relative to control
[33] = test system: HCT-15; assay: Anticancer activity against human HCT15 cells assessed as cell growth promotion at 10^-5 M after 48 hrs by SRB assay relative to control
[34] = test system: HT-29; assay: Anticancer activity against human HT-29 cells assessed as cell growth promotion at 10^-5 M after 48 hrs by SRB assay relative to control
[35] = test system: KM12; assay: Anticancer activity against human KM12 cells assessed as cell growth promotion at 10^-5 M after 48 hrs by SRB assay relative to control
[36] = test system: SW-620; assay: Anticancer activity against human SW620 cells assessed as cell growth promotion at 10^-5 M after 48 hrs by SRB assay relative to control
[37] = Anticancer activity against human Hs 578T cells assessed as cell growth promotion at 10^-5 M after 48 hrs by SRB assay relative to control
[38] = Anticancer activity against human […] cells assessed as cell growth promotion at 10^-5 M after 48 hrs by SRB assay relative to control

| SMILES | Activity [1] [%] | Activity [2] [%] | Activity [3] [%] | Activity [4] [%] | Activity [5] [%] | Activity [6] [%] | Activity [7] [%] | Activity [8] [%] | Activity [9] [%] | Activity [10] [%] | Activity [11] [%] | Activity [12] [%] | Activity [13] [%] | Activity [15] [%] | Activity [16] [%] | Activity [17] [%] | Activity [18] [%] | Activity [19] [%] | Activity [20] [%] | Activity [21] [%] | also measured |
| --- | --- | --- | --- | --- | --- | --- | --- | --- | --- | --- | --- | --- | --- | --- | --- | --- | --- | --- | --- | --- | --- |
| O=C(O)c1ccc(-n2c(-c3ccco3)nc3ccccc3c2=O)cc1 | 106.85 | 108.58 | 104.2 | 91.35 | 102.8 | 103.37 | 112.17 | 115.08 | 94.96 | 107.43 | 91.67 | 104.87 | 102.28 | 101.24 | 109.93 | 99.34 | 68.61 | 111.42 | 63.47 | 94.52 | Activity [14]: 107.59%; Activity [22]: 98.25%; Activity [23]: 91.05%; Activity [24]: 83%; Activity [25]: 101.43%; Activity [26]: 92.85%; Activity [27]: 107.05%; Activity [28]: 78.42%; Activity [29]: 98.82%; Activity [30]: 103.97%; Activity [31]: 120.31%; Activity [32]: 99.69%; Activity [33]: 93.69%; Activity [34]: 92%; Activity [35]: 104.99%; Activity [36]: 106.15% |
| Oc1ccccc1/C=C/c1nc2ccccc2nc1SCc1nc2ccccc2[nH]1 | 81.66 | 93.22 | 97.28 | 76.6 | 83.34 | 70.2 | 81.04 | 95.95 | 68.43 | 81.1 | 59.92 | 75.12 | 82.43 | 69.99 | 87.29 | 78.21 | 49.71 | 76.88 | 51.8 | 26.78 | Activity [22]: 77.33%; Activity [23]: 57.51%; Activity [37]: 48.8%; Activity [25]: 59.53%; Activity [38]: 63.38%; Activity [26]: 44.46%; Activity [27]: 73.71%; Activity [28]: 79.35%; Activity [29]: 76.93%; Activity [30]: 96.37%; Activity [31]: 102%; Activity [32]: 65.39%; Activity [33]: 74.29%; Activity [34]: 83.56%; Activity [35]: 77.92%; Activity [36]: 93.22% |
| Oc1ccc(/C=C/c2nc3ccccc3nc2SCc2nc3ccccc3[nH]2)cc1 | 91.53 | 82.46 | 111 | 97.81 | 95.56 | 100 | 96.11 | 102 | 95.26 | 117 | 71.03 | 100 | 100 | 93.62 | 106 | 94.78 | 85.96 | 97.51 | 89.91 | 84.38 | Activity [22]: 107%; Activity [23]: 75.47%; Activity [37]: 110%; Activity [25]: 114%; Activity [38]: 85.51%; Activity [26]: 99.18%; Activity [27]: 101%; Activity [28]: 99.33%; Activity [29]: 102%; Activity [30]: 119%; Activity [31]: 123%; Activity [32]: 89.77%; Activity [33]: 96.67%; Activity [34]: 86.49%; Activity [35]: 98.91%; Activity [36]: 95.64% |
| CN(C)c1ccc(/C=C/c2nc3ccccc3nc2SCc2nc3ccccc3[nH]2)cc1 | 107 | 104 | 85.81 | 96.81 | 102 | 92.21 | 102 | 124 | 97.96 | 102 | 116 | 108 | 106 | 103 | 99.96 | 100 | 84.96 | 95.35 | 77.51 | 87.19 | Activity [22]: 105%; Activity [23]: 84.64%; Activity [37]: 119%; Activity [25]: 109%; Activity [38]: 100%; Activity [26]: 79.22%; Activity [27]: 100%; Activity [28]: 105%; Activity [29]: 102%; Activity [30]: 110%; Activity [31]: 90.32%; Activity [32]: 87.81%; Activity [33]: 93.83%; Activity [34]: 101%; Activity [35]: 104%; Activity [36]: 102% |
| N#Cc1ccc(/C=C/c2nc3ccccc3nc2SCc2nc3ccccc3[nH]2)cc1 | 109 | 127 | 125 | 100 | 107 | 99.32 | 109 | 88.08 | 101 | 113 | 103 | 103 | 103 | 100 | 107 | 94.09 | 86.51 | 103 | 101 | 94.7 | Activity [22]: 99.2%; Activity [23]: 88.59%; Activity [37]: 107%; Activity [25]: 104%; Activity [38]: 102%; Activity [26]: 97.73%; Activity [27]: 99.49%; Activity [28]: 95.59%; Activity [29]: 105%; Activity [30]: 105%; Activity [32]: 88.47%; Activity [33]: 114%; Activity [34]: 89.43%; Activity [35]: 104%; Activity [36]: 98.13% |
